The test system of assay [1] is ScN2a. The assay is described as follows: Antiprion activity in ScN2a cells assessed as complete reduction of protease-resistant scrapie prion protein. It is filed as functional, Mus musculus. Summed up: (§1)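 Mouse N2a neuroblastoma cells chronically infected with RML scrapie, subcloned for high PrPSc. Grown in MEM with 10% FCS, penicillin-streptomycin and L-glutamine; compound renewed with medium every second day. Lysed day 7 (~80% confluent), proteinase K 20 µg/mL 30 min 37°C, ultracentrifuged pellet immunoblotted with anti-PrP antibody. EC50 from densitometry of five concentrations; full activity means complete loss of PK-resistant PrP; triplicate experiments.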

The subject of assay [2] is ScN2a. The assay is described as follows: Inhibition of protease-resistant scrapie prion protein activity in ScN2a cells. It is filed as functional, cell-based. The settings on record: Mus musculus. In outline:
as §1

For assay [3], the system named is ScN2a. Nature of the assay: Toxicity against mouse ScN2a cells measured as less than 80% confluency after 1 week. Format: functional. Summed up:
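RML-infected ScN2a mouse neuroblastoma cells cultured 1 week in MEM with 10% FCS, with compound renewed with medium every second day. Toxicity scored as confluency below 80% at the end of treatment.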

The results in this text go back to ChEMBL document CHEMBL1137313, “A chimeric ligand approach leading to potent antiprion active acridine derivatives: design, synthesis, and biological investigations” (J Med Chem, 2006).

Broadly, the EC50 is the concentration needed to bring the measured effect to its halfway point. Read a high EC50 as a less potent agent.

Regarding `c1ccc2c(c1)Sc1ccccc1N2CCCN1CCN(CCCCNc2c3ccccc3nc3ccccc23)CC1`, the figures for the Activity in the assay on ScN2a [1] and with ScN2a [3] were 750 nM and 4000 nM, respectively. In the assay with ScN2a [2], this compound yielded a half-maximal effective concentration (EC50) of 300 nM.

Turning to `COc1ccc2nc3cc(Cl)ccc3c(NCCCN3CCN(CCCN(c4ccccc4)c4ccccc4)CC3)c2c1`, the values for the Activity with ScN2a [1] and with ScN2a [3] were 500 nM and 2000 nM, respectively. In the assay with ScN2a [2], this compound yielded an EC50 of 280 nM.

Consider `COc1ccc2nc3cc(Cl)ccc3c(NCCCCN3CCN(CCCN(c4ccccc4)c4ccccc4)CC3)c2c1`, for which the results for the Activity with ScN2a [1] and in the assay with ScN2a [3] were 500 nM and >1000 nM, respectively. In the assay with ScN2a [2], the EC50 amounted to 250 nM.

Regarding `COc1ccc2nc3cc(Cl)ccc3c(NCCCN3CCN(CCCN4c5ccccc5Sc5ccccc54)CC3)c2c1`, the results for the Activity with ScN2a [1] and with ScN2a [3] were 500 nM and 2500 nM, respectively. This compound also registered an EC50 with ScN2a [2] of 200 nM.

Turning to `COc1ccc2nc3cc(Cl)ccc3c(NCCN3CCN(CCCN(c4ccccc4)c4ccccc4)CC3)c2c1`, the Activity with ScN2a [1] is on record as 500 nM; in the assay on ScN2a [3], 1500 nM. The same compound came in with an EC50 in the assay on ScN2a [2] of 290 nM.

Regarding `c1ccc2c(c1)CCc1ccccc1N2CCCN1CCN(CCCCNc2c3ccccc3nc3ccccc23)CC1`, the Activity is given as 400 nM in the assay with ScN2a [1] and 750 nM with ScN2a [3]. Further, the concentration giving a half-maximal response (EC50) with ScN2a [2] turned out to be 150 nM.

`c1ccc(N(CCCN2CCN(CCCNc3c4ccccc4nc4ccccc34)CC2)c2ccccc2)cc1`: the Activity worked out at 500 nM with ScN2a [1] and 1500 nM with ScN2a [3]. The compound also yielded a concentration giving a half-maximal response (EC50) in the assay with ScN2a [2] of 120 nM.

With `COc1ccc2nc3cc(Cl)ccc3c(NCCCN3CCN(CCCN4c5ccccc5CCc5ccccc54)CC3)c2c1`, the figures for the Activity with ScN2a [1] and in the assay on ScN2a [3] were 500 nM and 1500 nM, respectively. Further, in the assay on ScN2a [2], it took 260 nM to reach a half-maximal effect (EC50).

On to `c1ccc(N(CCCN2CCN(CCCCNc3c4ccccc4nc4ccccc34)CC2)c2ccccc2)cc1`, for which the Activity in the assay on ScN2a [1] stood at 400 nM; in the assay with ScN2a [3], 1000 nM. The compound also gave an EC50 in the assay with ScN2a [2] of 230 nM.

As to `COc1ccc2nc3cc(Cl)ccc3c(NCCCCN3CCN(CCCN4c5ccccc5CCc5ccccc54)CC3)c2c1`, the Activity was 100 nM with ScN2a [1] and 400 nM with ScN2a [3]. In addition, the 50% effective concentration (EC50) in the assay on ScN2a [2] was determined as 80 nM.

Consider `c1ccc2c(c1)CCc1ccccc1N2CCCN1CCN(CCCNc2c3ccccc3nc3ccccc23)CC1`, for which the Activity was determined as 500 nM with ScN2a [1] and 1000 nM in the assay on ScN2a [3]. The compound further yielded an EC50 in the assay on ScN2a [2] of 230 nM.

Take `c1ccc(N(CCCN2CCN(CCNc3c4ccccc4nc4ccccc34)CC2)c2ccccc2)cc1`: the Activity in the assay on ScN2a [1] came to 200 nM; in the assay on ScN2a [3] it was 1000 nM. This compound came in with an EC50 in the assay on ScN2a [2] of 75 nM.

Take `c1ccc2c(c1)Sc1ccccc1N2CCCN1CCN(CCNc2c3ccccc3nc3ccccc23)CC1`: the figures for the Activity in the assay with ScN2a [1] and with ScN2a [3] were 600 nM and 3000 nM, respectively. The compound also showed an EC50 with ScN2a [2] of 370 nM.

Regarding `COc1ccc2nc3cc(Cl)ccc3c(NCCCCN3CCN(CCCN4c5ccccc5Sc5ccccc54)CC3)c2c1`, the figures for the Activity in the assay with ScN2a [1] and in the assay with ScN2a [3] were 1000 nM and 2000 nM, respectively. The same compound came in with an EC50 in the assay with ScN2a [2] of 350 nM.

Turning to `c1ccc2c(c1)Sc1ccccc1N2CCCN1CCN(CCCNc2c3ccccc3nc3ccccc23)CC1`, the Activity was 500 nM in the assay with ScN2a [1] and 1000 nM in the assay with ScN2a [3]. The same compound gave a half-maximal effective concentration (EC50) with ScN2a [2] of 140 nM.

As to `COc1ccc2nc3cc(Cl)ccc3c(NCCN3CCN(CCCN4c5ccccc5CCc5ccccc54)CC3)c2c1`, the Activity in the assay with ScN2a [1] was 1000 nM; in the assay on ScN2a [3], 2000 nM. The same compound came in with a half-maximal effective concentration (EC50) in the assay on ScN2a [2] of 570 nM.

On to `c1ccc2c(c1)CCc1ccccc1N2CCCN1CCN(CCNc2c3ccccc3nc3ccccc23)CC1`, for which the Activity in the assay with ScN2a [1] is on record as 75 nM; in the assay with ScN2a [3] it was 500 nM. This compound also returned an EC50 in the assay on ScN2a [2] of 20 nM.

As to `COc1ccc2nc3cc(Cl)ccc3c(NCCN3CCN(CCCN4c5ccccc5Sc5ccccc54)CC3)c2c1`, the Activity was determined as 2000 nM in the assay with ScN2a [1] and 4000 nM in the assay on ScN2a [3]. The same compound came in with an EC50 in the assay on ScN2a [2] of 830 nM.

Turning to `CN(C)CCCN1c2ccccc2CCc2ccccc21` [IMIPRAMINE], the Activity in the assay with ScN2a [1] came to 10000 nM. Besides, in the assay on ScN2a [2], the EC50 is 5000 nM.

Regarding `CCN(CC)CCCC(C)Nc1c2ccc(Cl)cc2nc2ccc(OC)cc12` (stereo not drawn) [QUINACRINE], the Activity in the assay on ScN2a [1] is 500 nM. Also, the EC50 in the assay on ScN2a [2] turned out to be 300 nM.
